Reference: ChEMBL document CHEMBL4732181, “Pyrazolo[3,4-d]pyrimidine-based dual EGFR T790M/HER2 inhibitors: Design, synthesis, structure-activity relationship and biological activity as potential antitumor and anticonvulsant agents” (Eur J Med Chem, 2021)
Active and inactive are the calls of the source. The calls are words filed in the database; no cut-off is given here.

Experiments:
[1] = test system: WI-38; assay: Cytotoxicity against human WI-38 cells assessed as reduction in cell viability after 48 hrs by MTT assay; format: cell-based; conditions: WI-38, 48 h
Outline: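 Cells from ATCC grown in DMEM with 10% FBS, insulin and 1% penicillin-streptomycin. Plated at 1.2-1.8 × 10,000 cells/well for 24 h, then exposed to compounds in DMSO vehicle for 48 h. MTT 0.5 mg/ml added for 2 h; absorbance read at 570 nm. Experiments run in triplicate.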

[2] = test system: HCT-116; assay: Induction of cell cycle arrest in human HCT-116 cells assessed as cell accumulation at pre-G1 phase at IC50 concentration after 24 hrs by propidium iodide staining based flow cytometric analysis (reference value: 2.02%); format: functional
[3] = test system: HCT-116; assay: Induction of cell cycle arrest in human HCT-116 cells assessed as cell accumulation at G1 phase at IC50 concentration after 24 hrs by propidium iodide staining based flow cytometric analysis (reference value: 46.95%); format: functional
[4] = test system: HCT-116; assay: Induction of cell cycle arrest in human HCT-116 cells assessed as cell accumulation at S phase at IC50 concentration after 24 hrs by propidium iodide staining based flow cytometric analysis (reference value: 37.66%); format: functional
[5] = test system: HCT-116; assay: Induction of cell cycle arrest in human HCT-116 cells assessed as cell accumulation at G2/M phase at IC50 concentration after 24 hrs by propidium iodide staining based flow cytometric analysis (reference value: 15.39%); format: functional
[6] = test system: HCT-116; assay: Induction of cell cycle arrest in human HCT-116 cells assessed as cell increase in accumulation at G2/M phase at IC50 concentration after 24 hrs by propidium iodide staining based flow cytometric analysis; format: functional
[7] = test system: HCT-116; assay: Induction of apoptosis in human HCT-116 cells assessed as early apoptotic cells at IC50 concentration after 24 hrs by annexin-V-FITC/PI staining based flow cytometric analysis (reference value: 0.34%); format: functional
[8] = test system: HCT-116; assay: Induction of apoptosis in human HCT-116 cells assessed as late apoptotic cells at IC50 concentration after 24 hrs by annexin-V-FITC/PI staining based flow cytometric analysis (reference value: 1.31%); format: functional
[9] = test system: HCT-116; assay: Induction of apoptosis in human HCT-116 cells assessed as increase in early apoptotic cells at IC50 concentration after 24 hrs by annexin-V-FITC/PI staining based flow cytometric analysis; format: functional
[10] = test system: HCT-116; assay: Induction of apoptosis in human HCT-116 cells assessed as increase in late apoptotic cells at IC50 concentration after 24 hrs by annexin-V-FITC/PI staining based flow cytometric analysis; format: functional
[11] = test system: HCT-116; assay: Induction of apoptosis in human HCT-116 cells assessed as increase in caspace-3 protein expression at IC50 concentration after 24 hrs by ELISA; format: functional
Outline: (§1)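 Cells treated at IC50 for 24 h and lysed in cell extraction buffer. Lysate diluted in standard diluent buffer and human caspase-3, -7, -9, Bax and Bcl-2 quantified by immunoassay kit (pg/mL). Fold change calculated against untreated control cells.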

[12] = test system: HCT-116; assay: Induction of apoptosis in human HCT-116 cells assessed as increase in caspace-7 protein expression at IC50 concentration after 24 hrs by ELISA; format: functional; outline: as §1
[13] = test system: HCT-116; assay: Induction of apoptosis in human HCT-116 cells assessed as increase in caspace-9 protein expression at IC50 concentration after 24 hrs by ELISA; format: functional; outline: as §1
[14] = test system: HCT-116; assay: Induction of apoptosis in human HCT-116 cells assessed as increase in Bax protein expression at IC50 concentration after 24 hrs by ELISA; format: functional; outline: as §1
[15] = test system: HCT-116; assay: Induction of apoptosis in human HCT-116 cells assessed as decrease in Bcl-2 protein expression at IC50 concentration after 24 hrs by ELISA; format: functional; outline: as §1
[16] = test system: HCT-116; assay: Induction of apoptosis in human HCT-116 cells assessed as increase in Bax/Bcl-2 ratio at IC50 concentration after 24 hrs by ELISA; format: functional, cell-based; outline: as §1
[17] = target: T1, Receptor tyrosine-protein kinase erbB-2 (Homo sapiens, UniProt P04626); assay: Inhibition of HER2 (unknown origin) at 10 uM relative to control
T1 sequence (P04626 whole entry): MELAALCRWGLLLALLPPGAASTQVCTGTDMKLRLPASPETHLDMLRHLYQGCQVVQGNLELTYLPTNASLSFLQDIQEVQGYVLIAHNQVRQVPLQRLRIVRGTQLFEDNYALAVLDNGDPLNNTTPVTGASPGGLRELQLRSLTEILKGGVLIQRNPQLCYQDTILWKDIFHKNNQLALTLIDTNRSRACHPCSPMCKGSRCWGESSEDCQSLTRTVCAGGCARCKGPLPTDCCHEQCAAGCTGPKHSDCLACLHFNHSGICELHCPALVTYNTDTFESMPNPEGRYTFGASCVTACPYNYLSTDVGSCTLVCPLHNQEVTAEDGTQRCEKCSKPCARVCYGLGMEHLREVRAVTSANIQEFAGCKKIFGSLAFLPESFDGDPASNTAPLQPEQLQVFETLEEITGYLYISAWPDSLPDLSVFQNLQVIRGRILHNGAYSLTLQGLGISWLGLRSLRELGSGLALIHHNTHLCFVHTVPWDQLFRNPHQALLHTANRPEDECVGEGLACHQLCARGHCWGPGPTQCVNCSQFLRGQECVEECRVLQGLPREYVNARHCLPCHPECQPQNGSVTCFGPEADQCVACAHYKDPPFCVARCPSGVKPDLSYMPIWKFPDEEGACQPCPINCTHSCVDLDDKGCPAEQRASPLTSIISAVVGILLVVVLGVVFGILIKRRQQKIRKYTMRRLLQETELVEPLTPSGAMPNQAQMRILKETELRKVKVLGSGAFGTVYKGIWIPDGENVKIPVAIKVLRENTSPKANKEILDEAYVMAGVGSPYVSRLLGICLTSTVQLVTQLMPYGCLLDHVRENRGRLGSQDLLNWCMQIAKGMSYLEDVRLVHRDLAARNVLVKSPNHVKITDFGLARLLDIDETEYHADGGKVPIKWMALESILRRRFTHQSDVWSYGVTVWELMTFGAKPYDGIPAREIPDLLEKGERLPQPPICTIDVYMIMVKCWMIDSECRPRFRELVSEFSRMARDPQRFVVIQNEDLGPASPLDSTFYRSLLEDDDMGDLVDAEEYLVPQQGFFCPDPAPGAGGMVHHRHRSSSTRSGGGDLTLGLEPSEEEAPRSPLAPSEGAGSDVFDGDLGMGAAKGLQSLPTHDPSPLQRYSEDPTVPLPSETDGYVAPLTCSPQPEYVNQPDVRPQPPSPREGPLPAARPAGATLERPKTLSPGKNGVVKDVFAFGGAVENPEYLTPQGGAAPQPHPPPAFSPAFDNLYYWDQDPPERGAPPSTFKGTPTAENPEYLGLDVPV
Outline: (§2)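 Cell-free immunoassay kit measuring EGFR T790M/HER2 kinase inhibition. Percent inhibition screened at 10 µM. IC50 obtained from four concentrations (0.01-10 µM) by fitting E(%) = Emax/(1+[I]/ID50) to a dose-response curve. Mean of two independent replicates.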

[18] = target: Epidermal growth factor receptor (Homo sapiens, UniProt P00533, T790M); assay: Inhibition of EGFR T790M mutant (unknown origin)
Epidermal growth factor receptor, sequence (P00533 25-1210 T790M limits assumed): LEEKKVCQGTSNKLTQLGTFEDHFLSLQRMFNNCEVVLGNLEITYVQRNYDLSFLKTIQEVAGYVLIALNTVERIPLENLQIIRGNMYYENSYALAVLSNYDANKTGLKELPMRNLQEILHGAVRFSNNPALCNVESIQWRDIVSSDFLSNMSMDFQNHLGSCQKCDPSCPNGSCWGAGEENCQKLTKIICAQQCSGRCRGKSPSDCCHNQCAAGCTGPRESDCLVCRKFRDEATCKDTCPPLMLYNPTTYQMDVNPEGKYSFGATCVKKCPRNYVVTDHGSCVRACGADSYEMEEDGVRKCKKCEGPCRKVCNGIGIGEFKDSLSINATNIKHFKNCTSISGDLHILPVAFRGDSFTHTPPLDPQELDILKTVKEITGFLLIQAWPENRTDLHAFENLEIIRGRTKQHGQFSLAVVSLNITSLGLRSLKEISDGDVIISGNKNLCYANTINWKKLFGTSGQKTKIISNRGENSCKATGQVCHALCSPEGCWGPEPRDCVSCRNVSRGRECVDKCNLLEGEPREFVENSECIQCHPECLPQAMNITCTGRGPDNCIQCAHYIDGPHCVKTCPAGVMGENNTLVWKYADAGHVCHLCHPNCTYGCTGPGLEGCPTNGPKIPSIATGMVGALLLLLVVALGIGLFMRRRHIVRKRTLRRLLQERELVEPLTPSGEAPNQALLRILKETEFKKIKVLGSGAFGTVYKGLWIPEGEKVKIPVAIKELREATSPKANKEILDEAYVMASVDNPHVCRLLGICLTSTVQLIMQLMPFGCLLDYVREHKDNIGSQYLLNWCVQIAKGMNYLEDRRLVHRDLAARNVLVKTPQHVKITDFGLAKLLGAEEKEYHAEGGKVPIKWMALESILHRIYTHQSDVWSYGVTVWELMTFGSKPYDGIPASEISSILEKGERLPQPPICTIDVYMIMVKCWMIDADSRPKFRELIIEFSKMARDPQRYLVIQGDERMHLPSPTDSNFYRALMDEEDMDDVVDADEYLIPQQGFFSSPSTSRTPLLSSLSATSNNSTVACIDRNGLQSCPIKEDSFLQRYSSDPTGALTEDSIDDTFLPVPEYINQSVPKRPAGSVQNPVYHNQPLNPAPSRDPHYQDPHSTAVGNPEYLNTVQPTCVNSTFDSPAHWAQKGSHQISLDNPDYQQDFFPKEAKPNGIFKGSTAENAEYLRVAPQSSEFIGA

[19] = target: T1, Receptor tyrosine-protein kinase erbB-2; assay: Inhibition of HER2 (unknown origin); outline: as §2
[20] = test system: Mus musculus; assay: Anticonvulsant activity against mouse model of LiCa/pilocarpine-induced status epilepticus assessed as mean power frequency at 20 mg/kg, po for 10 days by EEG method relative to control; format: functional; conditions: time 10 day
Outline: (§3)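 Male mice (20-30 g), five per group, dosed orally once daily for 10 days. Status epilepticus was then induced with LiCa (3 mEq/kg i.p.), atropine sulfate (1 mg/kg i.p.) 30 min before pilocarpine, and pilocarpine HCl (300 mg/kg i.p.) 2 h after LiCa. Normal controls received oral distilled water. Comparators were untreated SE, phenytoin and lamotrigine. One-way ANOVA with Tukey post-hoc; mean ± SD.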

[21] = test system: Mus musculus; assay: Anticonvulsant activity against mouse model of LiCa/pilocarpine-induced status epilepticus assessed as spectral edge frequency at 20 mg/kg, po for 10 days by EEG method relative to control; format: functional; conditions: time 10 day; outline: as §3
[22] = test system: Mus musculus; assay: Anticonvulsant activity against mouse model of LiCa/pilocarpine-induced status epilepticus assessed as total power at 20 mg/kg, po for 10 days by EEG method relative to control; format: functional; conditions: time 10 day; outline: as §3
[23] = test system: Mus musculus; assay: Anticonvulsant activity against mouse model of LiCa/pilocarpine-induced status epilepticus assessed as amplitude at 20 mg/kg, po for 10 days by EEG method relative to control; format: functional; conditions: time 10 day; outline: as §3
[24] = test system: Mus musculus; assay: Anticonvulsant activity against mouse model of LiCa/pilocarpine-induced status epilepticus assessed as amplitude density at 20 mg/kg, po for 10 days by EEG method relative to control; format: functional; conditions: time 10 day; outline: as §3
[25] = test system: Mus musculus; assay: Anticonvulsant activity against mouse model of LiCa/pilocarpine-induced status epilepticus assessed as power pV2 at 20 mg/kg, po for 10 days by EEG method relative to control; format: functional; conditions: time 10 day; outline: as §3
[26] = test system: Mus musculus; assay: Anticonvulsant activity against mouse model of LiCa/pilocarpine-induced status epilepticus assessed as total power density at 20 mg/kg, po for 10 days by EEG method relative to control; format: functional; conditions: time 10 day; outline: as §3
[27] = test system: Mus musculus; assay: Anticonvulsant activity against mouse model of LiCa/pilocarpine-induced status epilepticus assessed as delta at 20 mg/kg, po for 10 days by EEG method relative to control; format: functional; conditions: time 10 day; outline: as §3
[28] = test system: Mus musculus; assay: Anticonvulsant activity against mouse model of LiCa/pilocarpine-induced status epilepticus assessed as theta at 20 mg/kg, po for 10 days by EEG method relative to control; format: functional; conditions: time 10 day; outline: as §3
[29] = test system: Mus musculus; assay: Anticonvulsant activity against mouse model of LiCa/pilocarpine-induced status epilepticus assessed as alpha at 20 mg/kg, po for 10 days by EEG method relative to control; format: functional; conditions: time 10 day; outline: as §3
[30] = test system: Mus musculus; assay: Anticonvulsant activity against mouse model of LiCa/pilocarpine-induced status epilepticus assessed as MDA level in brain at 20 mg/kg, po for 10 days by calorimetric method relative to control; format: functional; conditions: time 10 day; outline: as §3
[31] = test system: Mus musculus; assay: Anticonvulsant activity against mouse model of LiCa/pilocarpine-induced status epilepticus assessed as GSH level in brain at 20 mg/kg, po for 10 days by calorimetric method relative to control; format: functional; conditions: time 10 day; outline: as §3
[32] = test system: Mus musculus; assay: Anticonvulsant activity against mouse model of LiCa/pilocarpine-induced status epilepticus assessed as GABA level in brain at 20 mg/kg, po for 10 days by ELISA relative to control; format: functional; conditions: time 10 day; outline: as §3
[33] = test system: Mus musculus; assay: Anticonvulsant activity against mouse model of LiCa/pilocarpine-induced status epilepticus assessed as Glutamate level in brain at 20 mg/kg, po for 10 days by ELISA relative to control; format: functional; conditions: time 10 day; outline: as §3

Cc1ccc(C2=N/C(=C/c3ccc(Cl)cc3)C(=O)NN2C(=O)Cc2nc3c(c(C)nn3-c3ccccc3)c(=O)[nH]2)cc1 gave an IC50 [1] of 29.4 nM, an Activity [2] of 17.35% and an Activity [3] of 22.64%. The Activity [4] was 31.42%, the Activity [5] was 45.94% and the “fold change (FC)” value [6] was 2.98. The Activity [7] was 10.37%, the Activity [8] was 2.72% and the “fold change (FC)” value [9] was 30.79. The “fold change (FC)” value [10] was 2, the “fold change (FC)” value [11] was 18.5 and the “fold change (FC)” value [12] was 20. For the same compound, the “fold change (FC)” value [13] was 16.5, the “fold change (FC)” value [14] was 6.9 and the “fold change (FC)” value [15] was 3.8. The Activity [16] was “Active”, the inhibition [17] was 72.6% and the IC50 [18] was 422 nM. For the same compound, the IC50 [19] was 634 nM, the Activity [20] was -24.4% and the Activity [21] was -16.14%. The Activity [22] was 2.62%, the Activity [23] was 50.22% and the Activity [24] was 62.01%. The Activity [25] was 121.31%, the Activity [26] was 176.8% and the Activity [27] was 229.74%. The Activity [28] was 44.83%, the Activity [29] was 31.95% and the Activity [30] was -57.67%. It also gave an Activity [31] of 134.61%, an Activity [32] of 56.77% and an Activity [33] of -37.61%.
